Columns and labels:
[1] = system: woodchuck hepatitis virus (WHV); experiment: Efficacy study in WHV-positive woodchucks; type: in vivo
Summary of the method: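 Adult chronically WHV-infected woodchucks of both sexes (serum WHV DNA, WHsAg and WHeAg positive; anti-WHs and anti-WHe negative) stratified into four groups, n = 5. Daily oral nucleoside analogue (0.1 mg/kg/day) or PBS vehicle in diet for 4 weeks. Then 12 weeks adding weekly oral TLR7 agonist (5.0–30.0 mg/kg/week) or carboxymethyl cellulose/tween-80 vehicle. Then 4 weeks daily drug only, followed to week 36. Serum WHsAg and anti-WHs by enzyme immunoassay. WHeAg and anti-WHe by cross-reactive ELISA OD.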

serum IP-10, IL-6, TNF-α = experiment: Mouse PD study: serum cytokines after single oral dose; type: in vivo, C57BL/6 mice; conditions: serum at 3 hours
Summary of the method: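 Female C57BL/6 mice, 7-8 weeks old, given a single oral dose of test compound at 0.3, 3, 30 or 300 mg/kg. Bled at 3 hours. Serum IP-10, IL-6 and TNF-α quantified as pg/mL, reported as mean ± SD.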

[2] = mice; cited from earlier work
[3] = cited from earlier work
[4] = cited from earlier work; remark: listed apart in the source
OAS1 transcript in blood = conditions: woodchuck model; cited from earlier work

Row | SMILES | woodchucks with recrudescence of WHV replication after drug withdrawal ([1]; Group 1) | animals with undetectable serum WHeAg during the study ([1]; Group 1, n = 5) | animals with undetectable serum WHsAg during the study ([1]; Group 1, n = 5) | elicitation of anti-WHs antibodies ([1]; monotherapy (Groups 1 and 2)) | serum IL-6 level relative to APR002 (serum IP-10, IL-6, TNF-α; high oral doses) | serum TNF-α level relative to APR002 (serum IP-10, IL-6, TNF-α; high oral doses) | slope of serum IP-10 dose response (serum IP-10, IL-6, TNF-α; single oral dose 0.3-300 mg/kg) | volume of distribution [2] | clearance in mouse liver microsomes [3] | clearance in human liver microsomes [4] | fold change in blood OAS1 (OAS1 transcript in blood)
1 | C=C1[C@H](CO)[C@@H](O)C[C@@H]1n1cnc2c(=O)[nH]c(N)nc21 [ETV, entecavir] | all five | five | four | did not occur in any animal |  |  |  |  |  |  | 
2 | CCCCOc1nc(N)c2c(n1)N(Cc1cccc(CN3CCCC3)c1)CC(=O)N2 [GS-9620] |  |  |  |  | > 6 fold | > 4 fold | 2.8 | high volume of distribution | fast clearance | fast clearance | 5 fold
